Measured values reported in ChEMBL document CHEMBL1155347, “Synthesis and antimicrobial activities of novel quinoline derivatives carrying 1,2,4-triazole moiety” (2009).

Columns and labels:
Format in all cases: functional
[1] = test system: Staphylococcus aureus; assay: Antibacterial activity against Staphylococcus aureus ATCC 25923 after 16 to 18 hrs by serial plate dilution method
Procedure, shortened: (§1)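 Drug serially diluted in Mueller–Hinton broth in tubes, adjusted to pH 5.0 with phosphate buffer. Inoculated with standardized bacterial suspension and incubated 16–18 h at 37 °C. MIC taken as lowest concentration with no visible growth.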

[2] = test system: Klebsiella pneumoniae; assay: Antibacterial activity against recultured Klebsiella pneumoniae after 16 to 18 hrs by serial plate dilution method; procedure, shortened: as §1
[3] = test system: Pseudomonas aeruginosa; assay: Antibacterial activity against Pseudomonas aeruginosa ATCC 27853 after 16 to 18 hrs by serial plate dilution method; procedure, shortened: as §1
[4] = test system: Staphylococcus aureus; assay: Antibacterial activity against Staphylococcus aureus ATCC 25923 at MIC after 3 to 4 days by agar well diffusion method
[5] = test system: Pseudomonas aeruginosa; assay: Antibacterial activity against Pseudomonas aeruginosa ATCC 27853 at MIC after 3 to 4 days by agar well diffusion method
[6] = test system: Talaromyces marneffei; assay: Antifungal activity against recultured Penicillium marneffei at MIC after 3 to 4 days by agar well diffusion method
Procedure, shortened: (§2)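 Sabouraud agar (peptone, D-glucose, agar; pH 5.7) seeded with spore suspension made by transferring a loopful of fungus to 3 mL normal saline. Excess decanted, plates dried 1 h at 37 °C. Compounds in DMSO at MIC added to punched wells; DMSO control. Triplicate plates kept 3–4 days at 37 °C.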

[7] = test system: Aspergillus fumigatus; assay: Antifungal activity against Aspergillus fumigatus NCIM 902 at MIC after 3 to 4 days by agar well diffusion method; procedure, shortened: as §2
[8] = test system: Aspergillus fumigatus; assay: Antifungal activity against Aspergillus fumigatus NCIM 902 by serial plate dilution method
[9] = test system: Aspergillus flavus; assay: Antifungal activity against Aspergillus flavus NCIM 524 by serial plate dilution method
[10] = test system: Klebsiella pneumoniae; assay: Antibacterial activity against recultured Klebsiella pneumoniae at MIC after 3 to 4 days by agar well diffusion method
[11] = test system: Trichophyton mentagrophytes; assay: Antifungal activity against recultured Trichophyton mentagrophytes by serial plate dilution method
[12] = test system: Escherichia coli; assay: Antibacterial activity against Escherichia coli ATCC 25922 at MIC after 3 to 4 days by agar well diffusion method
[13] = test system: Escherichia coli; assay: Antibacterial activity against Escherichia coli ATCC 25922 after 16 to 18 hrs by serial plate dilution method; procedure, shortened: as §1
[14] = test system: Aspergillus flavus; assay: Antifungal activity against Aspergillus flavus NCIM 524 at MIC after 3 to 4 days by agar well diffusion method; procedure, shortened: as §2
[15] = test system: Trichophyton mentagrophytes; assay: Antifungal activity against recultured Trichophyton mentagrophytes at MIC after 3 to 4 days by agar well diffusion method; procedure, shortened: as §2
[16] = test system: Talaromyces marneffei; assay: Antifungal activity against recultured Penicillium marneffei by serial plate dilution method

FC(F)(F)c1cccc2c(NC3CCCCC3)c(-c3nnc(S)n3-c3ccccc3)cnc12
16 mm: inhibition zone (IZ) [4] | inhibition zone (IZ) [5] | inhibition zone (IZ) [6] | inhibition zone (IZ) [7] | inhibition zone (IZ) [10] | inhibition zone (IZ) [14]
20 mm: inhibition zone (IZ) [12] | inhibition zone (IZ) [15]
6.25 µg/mL: MIC [1] | MIC [2] | MIC [3] | MIC [8] | MIC [9] | MIC [11] | MIC [13] | MIC [16]

FC(F)(F)c1cccc2c(N3CCC(N4CCOCC4)CC3)c(-c3nnc(S)n3-c3ccccc3)cnc12
16 mm: inhibition zone (IZ) [4] | inhibition zone (IZ) [5] | inhibition zone (IZ) [6] | inhibition zone (IZ) [7] | inhibition zone (IZ) [10] | inhibition zone (IZ) [14]
20 mm: inhibition zone (IZ) [12] | inhibition zone (IZ) [15]
6.25 µg/mL: MIC [1] | MIC [2] | MIC [3] | MIC [8] | MIC [9] | MIC [11] | MIC [13] | MIC [16]

COCCn1c(S)nnc1-c1cnc2c(C(F)(F)F)cccc2c1NC1CCCCC1
16 mm: inhibition zone (IZ) [4] | inhibition zone (IZ) [5] | inhibition zone (IZ) [6] | inhibition zone (IZ) [7] | inhibition zone (IZ) [10] | inhibition zone (IZ) [14]
6.25 µg/mL: MIC [1] | MIC [2] | MIC [3] | MIC [8] | MIC [9] | MIC [11] | MIC [13] | MIC [16]
20 mm: inhibition zone (IZ) [12] | inhibition zone (IZ) [15]

OCCCC1CCN(c2c(-c3nnc(S)n3-c3ccccc3)cnc3c(C(F)(F)F)cccc23)CC1
6.25 µg/mL: MIC [1]
50 µg/mL: MIC [2] | MIC [3] | MIC [8] | MIC [9] | MIC [11] | MIC [16]
12.5 µg/mL: MIC [13]
16 mm: inhibition zone (IZ) [4] | inhibition zone (IZ) [12]
<10 mm: inhibition zone (IZ) [5] | inhibition zone (IZ) [6] | inhibition zone (IZ) [7] | inhibition zone (IZ) [10] | inhibition zone (IZ) [14] | inhibition zone (IZ) [15]

FC(F)(F)c1cccc2c(N3CCOCC3)c(-c3nnc(S)n3-c3ccccc3)cnc12
6.25 µg/mL: MIC [1] | MIC [2] | MIC [3] | MIC [8] | MIC [9] | MIC [11] | MIC [13] | MIC [16]
16 mm: inhibition zone (IZ) [4] | inhibition zone (IZ) [5] | inhibition zone (IZ) [6] | inhibition zone (IZ) [7] | inhibition zone (IZ) [10] | inhibition zone (IZ) [14]
20 mm: inhibition zone (IZ) [12] | inhibition zone (IZ) [15]

FC(F)(F)c1cccc2c(N3CCN(C4CCCCC4)CC3)c(-c3nnc(S)n3Cc3ccccc3)cnc12
<10 mm: inhibition zone (IZ) [5] | inhibition zone (IZ) [6] | inhibition zone (IZ) [7] | inhibition zone (IZ) [10] | inhibition zone (IZ) [12] | inhibition zone (IZ) [14] | inhibition zone (IZ) [15]
16 mm: inhibition zone (IZ) [4]
6.25 µg/mL: MIC [1]
50 µg/mL: MIC [2] | MIC [3] | MIC [8] | MIC [9] | MIC [11] | MIC [13] | MIC [16]

FC(F)(F)c1cccc2c(N3CCN(C4CCCCC4)CC3)c(-c3nnc(S)n3-c3ccccc3)cnc12
<10 mm: inhibition zone (IZ) [4] | inhibition zone (IZ) [5] | inhibition zone (IZ) [6] | inhibition zone (IZ) [7] | inhibition zone (IZ) [10] | inhibition zone (IZ) [14] | inhibition zone (IZ) [15]
6.25 µg/mL: MIC [13]
20 mm: inhibition zone (IZ) [12]
50 µg/mL: MIC [1] | MIC [2] | MIC [3] | MIC [8] | MIC [9] | MIC [11] | MIC [16]

COCCn1c(S)nnc1-c1cnc2c(C(F)(F)F)cccc2c1O
16 mm: inhibition zone (IZ) [4] | inhibition zone (IZ) [5] | inhibition zone (IZ) [6] | inhibition zone (IZ) [7] | inhibition zone (IZ) [10] | inhibition zone (IZ) [14]
20 mm: inhibition zone (IZ) [12] | inhibition zone (IZ) [15]
6.25 µg/mL: MIC [1] | MIC [2] | MIC [3] | MIC [8] | MIC [9] | MIC [11] | MIC [13] | MIC [16]

FC(F)(F)c1cccc2c(NC3CCCCC3)c(-c3nnc(S)n3Cc3ccccc3)cnc12
10 mm: inhibition zone (IZ) [4] | inhibition zone (IZ) [5] | inhibition zone (IZ) [6] | inhibition zone (IZ) [7] | inhibition zone (IZ) [14]
12 mm: inhibition zone (IZ) [10]
16 mm: inhibition zone (IZ) [12] | inhibition zone (IZ) [15]
12.5 µg/mL: MIC [1] | MIC [2] | MIC [3] | MIC [8] | MIC [9] | MIC [11] | MIC [13] | MIC [16]

FC(F)(F)c1cccc2c(Cl)c(-c3nnc(S)n3-c3ccccc3)cnc12
16 mm: inhibition zone (IZ) [4] | inhibition zone (IZ) [5] | inhibition zone (IZ) [6] | inhibition zone (IZ) [7] | inhibition zone (IZ) [10] | inhibition zone (IZ) [14]
20 mm: inhibition zone (IZ) [12] | inhibition zone (IZ) [15]
6.25 µg/mL: MIC [1] | MIC [2] | MIC [3] | MIC [8] | MIC [9] | MIC [11] | MIC [13] | MIC [16]

CCN1CCN(c2c(-c3nnc(S)n3CCOC)cnc3c(C(F)(F)F)cccc23)CC1
<10 mm: inhibition zone (IZ) [4] | inhibition zone (IZ) [5] | inhibition zone (IZ) [6] | inhibition zone (IZ) [7] | inhibition zone (IZ) [10] | inhibition zone (IZ) [14]
20 mm: inhibition zone (IZ) [12] | inhibition zone (IZ) [15]
6.25 µg/mL: MIC [11] | MIC [13]
50 µg/mL: MIC [1] | MIC [2] | MIC [3] | MIC [8] | MIC [9] | MIC [16]
